The source made the active and inactive calls. The rule behind the calls is not given here.
Assays:
[1] = target: T1, Beta-1 adrenergic receptor (Homo sapiens, UniProt P08588); experiment: Agonist activity at human adrenergic beta1 receptor expressed in DHB-11 CHO cells assessed as cAMP accumulation after 20 mins by scintillation proximity assay; type: functional, cell-based
Target sequence in this assay (P08588 whole entry): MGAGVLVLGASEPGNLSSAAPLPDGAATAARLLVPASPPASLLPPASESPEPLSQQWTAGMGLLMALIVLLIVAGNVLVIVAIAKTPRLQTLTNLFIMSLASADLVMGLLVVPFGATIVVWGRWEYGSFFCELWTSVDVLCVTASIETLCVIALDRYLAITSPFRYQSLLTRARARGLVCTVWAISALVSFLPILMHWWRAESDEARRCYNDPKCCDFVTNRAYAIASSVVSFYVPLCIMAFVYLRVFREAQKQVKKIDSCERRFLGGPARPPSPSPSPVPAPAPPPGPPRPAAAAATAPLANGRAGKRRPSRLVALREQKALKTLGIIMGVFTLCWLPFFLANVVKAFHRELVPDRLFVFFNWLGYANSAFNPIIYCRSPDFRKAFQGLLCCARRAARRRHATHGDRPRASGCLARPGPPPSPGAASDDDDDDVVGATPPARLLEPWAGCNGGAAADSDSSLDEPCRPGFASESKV

[2] = target: Beta-3 adrenergic receptor (Rattus norvegicus, UniProt P26255); experiment: Agonist activity at rat adrenergic beta3 receptor expressed in DHB-11 CHO cells assessed as cAMP accumulation after 20 mins by scintillation proximity assay; type: functional, cell-based
[3] = target: T2, Beta-2 adrenergic receptor (Homo sapiens, UniProt P07550); experiment: Agonist activity at human adrenergic beta2 receptor expressed in DHB-11 CHO cells assessed as cAMP accumulation after 20 mins by scintillation proximity assay; type: functional, cell-based
Target sequence in this assay (P07550 whole entry): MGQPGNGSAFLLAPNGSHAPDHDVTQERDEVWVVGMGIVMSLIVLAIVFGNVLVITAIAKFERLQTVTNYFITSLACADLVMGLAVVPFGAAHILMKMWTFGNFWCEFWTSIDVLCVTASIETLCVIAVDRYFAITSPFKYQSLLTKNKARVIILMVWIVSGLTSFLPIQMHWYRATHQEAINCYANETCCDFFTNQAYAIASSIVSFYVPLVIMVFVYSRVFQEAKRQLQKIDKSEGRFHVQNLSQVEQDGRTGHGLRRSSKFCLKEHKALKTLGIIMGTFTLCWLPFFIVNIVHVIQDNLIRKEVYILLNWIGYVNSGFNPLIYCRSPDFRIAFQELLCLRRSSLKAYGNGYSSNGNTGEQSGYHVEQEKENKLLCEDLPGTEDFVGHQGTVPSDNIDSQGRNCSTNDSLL

[4] = target: T3, Beta-3 adrenergic receptor (Homo sapiens, UniProt P13945); experiment: Agonist activity at human adrenergic beta3 receptor expressed in DHB-11 CHO cells assessed as cAMP accumulation after 20 mins by scintillation proximity assay; type: functional, cell-based
Target sequence in this assay (P13945 whole entry): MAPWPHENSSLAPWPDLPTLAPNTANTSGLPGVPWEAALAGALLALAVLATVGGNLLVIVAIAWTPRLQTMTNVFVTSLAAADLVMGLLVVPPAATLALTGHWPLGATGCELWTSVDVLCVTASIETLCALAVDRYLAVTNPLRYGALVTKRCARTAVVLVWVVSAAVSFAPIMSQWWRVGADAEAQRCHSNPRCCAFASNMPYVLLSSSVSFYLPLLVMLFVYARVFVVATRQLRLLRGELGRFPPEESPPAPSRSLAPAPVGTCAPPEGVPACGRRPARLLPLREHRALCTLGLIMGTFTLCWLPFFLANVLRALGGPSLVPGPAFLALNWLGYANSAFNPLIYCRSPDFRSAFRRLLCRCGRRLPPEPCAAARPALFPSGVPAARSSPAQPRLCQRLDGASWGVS

Homo sapiens [5] = organism: Homo sapiens; experiment: Inhibition of sibutramine-induced increase in systolic blood pressure in human at 30 to 300 mg; type: functional, Artery
[6] = Elimination half life in healthy human at 60 mg; type: ADME, organism-based; conditions: in vivo, read-out: beta t1/2 (converted)
Outline: (§1)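 Healthy human volunteers were dosed and plasma concentrations followed over time. Tmax was taken from the plasma profile, and terminal elimination half-life was estimated after a 60-mg dose.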

Homo sapiens [7] = organism: Homo sapiens; experiment: Inhibition of sibutramine-induced increase in heart rate in human at 30 to 300 mg; type: functional
[8] = Tmax in healthy human plasma; type: ADME, organism-based; outline: as §1
Homo sapiens [9] = organism: Homo sapiens; experiment: Inhibition of sibutramine-induced increase in diastolic blood pressure in human at 30 to 300 mg; type: functional, Artery
[10] = target: T3, Beta-3 adrenergic receptor; experiment: Agonist activity at human adrenergic beta3 receptor expressed in DHB-11 CHO cells assessed as cAMP accumulation after 20 mins by scintillation proximity assay relative to isoproterenol; type: functional, cell-based
Target sequence in this assay (P13945 whole entry, looked up): as the sequence (P13945 whole entry) above

[11] = target: T1, Beta-1 adrenergic receptor; experiment: Agonist activity at human adrenergic beta1 receptor expressed in DHB-11 CHO cells assessed as cAMP accumulation after 20 mins by scintillation proximity assay relative to isoproterenol; type: functional, cell-based
Outline: (§2)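 Whole-cell functional assay in transfected CHO cells expressing the human receptor, read as stimulated cAMP accumulation. Values are reported as the geometric mean ± standard deviation, with the number of runs (n) given.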
Target sequence in this assay (P08588 whole entry, looked up): as the sequence (P08588 whole entry) above

Rattus norvegicus [12] = experiment: Antiobesity activity in po dosed Long-Evans rat assessed as increase in energy expenditure measured after 4 hrs by indirect calorimetry analysis relative to control; type: functional, organism-based
Outline: (§3)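 Male Long–Evans rats with diet-induced obesity on a caloric dense diet received single oral doses of 3 or 10 mg/kg, with vehicle-treated rats as controls. Respiratory quotient (lipid utilization) and energy expenditure were followed by indirect calorimetry for about 4 h. Groups were compared by ANOVA with SNK post hoc test, p < 0.05.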

Rattus norvegicus [13] = experiment: Antiobesity activity in Long-Evans rat assessed as decrease in respiratory quotient at 3 to 10 mg/kg, po measured after 4 hrs by indirect calorimetry analysis relative to control; type: functional, organism-based; outline: as §3
[14] = target: Beta-3 adrenergic receptor (Rattus norvegicus) (UniProt P26255); experiment: Agonist activity at rat adrenergic beta3 receptor expressed in DHB-11 CHO cells assessed as cAMP accumulation after 20 mins by scintillation proximity assay relative to isoproterenol; type: functional, cell-based
[15] = target: T2, Beta-2 adrenergic receptor; experiment: Agonist activity at human adrenergic beta2 receptor expressed in DHB-11 CHO cells assessed as cAMP accumulation after 20 mins by scintillation proximity assay relative to isoproterenol; type: functional, cell-based; outline: as §2
Target sequence in this assay (P07550 whole entry, looked up): as the sequence (P07550 whole entry) above

Rattus norvegicus [16] = experiment: Antiobesity activity in po dosed Long-Evans rat assessed as increase in lipid utilization measured after 4 hrs by indirect calorimetry analysis relative to control; type: functional, organism-based; outline: as §3
Rattus norvegicus [17] = experiment: Antiobesity activity in Long-Evans rat assessed as increase in lipid utilization at 10 mg/kg, po measured after 4 hrs by indirect calorimetry analysis relative to control; type: functional, organism-based; set-up: dose 10 mg/kg; outline: as §3
[18] = target: T1, Beta-1 adrenergic receptor; experiment: Displacement of [125I]Iodocyanopindolol from human adrenergic beta1 receptor expressed in insect sf9 cells by scintillation counting
Target sequence in this assay (P08588 whole entry): as the sequence (P08588 whole entry) above

[19] = target: T2, Beta-2 adrenergic receptor; experiment: Displacement of [125I]Iodocyanopindolol from human adrenergic beta2 receptor expressed in insect sf9 cells by scintillation counting
Target sequence in this assay (P07550 whole entry): as the sequence (P07550 whole entry) above

Beta-3 adrenergic receptor (Rattus norvegicus), sequence (P26255 whole entry): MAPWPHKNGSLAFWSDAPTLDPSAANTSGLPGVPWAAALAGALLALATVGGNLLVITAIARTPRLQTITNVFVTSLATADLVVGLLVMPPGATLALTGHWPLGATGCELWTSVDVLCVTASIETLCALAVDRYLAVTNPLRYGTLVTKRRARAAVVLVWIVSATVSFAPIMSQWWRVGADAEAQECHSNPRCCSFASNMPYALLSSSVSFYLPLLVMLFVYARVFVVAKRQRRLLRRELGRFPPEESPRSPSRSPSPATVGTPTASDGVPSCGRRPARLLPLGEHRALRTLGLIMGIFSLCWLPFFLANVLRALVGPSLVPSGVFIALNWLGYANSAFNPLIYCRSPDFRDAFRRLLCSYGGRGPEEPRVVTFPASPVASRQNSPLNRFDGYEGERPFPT
Beta-3 adrenergic receptor (Rattus norvegicus, UniProt P26255), sequence (P26255 whole entry): as above

For `CC(C)(Cc1ccc(Oc2ccc(C(N)=O)cn2)cc1)NC[C@H](O)COc1cccc2[nH]c3ccccc3c12` [listing 1 of 3 here], the EC50 [1] was > 3160 nM, the EC50 [2] was 5 nM and the EC50 [3] was > 3160 nM. The EC50 [4] was 2.4 nM.

In the case of `CC(C)(Cc1ccc(Oc2ccc(C(N)=O)cn2)cc1)NC[C@H](O)COc1cccc2[nH]c3ccccc3c12` [LY377604], the Activity (Homo sapiens [5]) is reported as 5.5 mmHg, the half-life [6] is reported as 9 h and the Activity (Homo sapiens [7]) is reported as 10.5 bpm. It also gave a Tmax [8] of 2 h and an Activity (Homo sapiens [9]) of 4.2 mmHg.

For `CC(C)(Cc1ccc(Oc2ccc(C(N)=O)cn2)cc1)NC[C@H](O)COc1cccc2[nH]c3ccccc3c12` [listing 2 of 3 here], the Emax [10] was 73.8%, the Emax [11] was < 10% and the Activity (Rattus norvegicus [12]) was “Dose-dependent effect”. The Activity (Rattus norvegicus [13]) was “Active”, the Emax [14] was 55.5% and the Emax [15] was < 10%. The Activity (Rattus norvegicus [16]) was “Dose-dependent effect” and the Activity (Rattus norvegicus [17]) was “Active”.

For `CC(C)(Cc1ccc(Oc2ccc(C(N)=O)cn2)cc1)NC[C@H](O)COc1cccc2[nH]c3ccccc3c12` [listing 3 of 3 here], the Ki [18] was 0.023 nM and the Ki [19] was 0.012 nM.
